# High-throughput results: PubChem, several laboratories
# A selection: hits, their analogues and other compounds. The true share with any hit is near 3.3%.
# Arrestin-AP2 inh = inhibitors of human beta-arrestin and AP2 interaction; AID 504490; FITC-arrestin peptide / GST-AP2 beads, flow cytometry; AP2 beta2 appendage carries R879A mutation; inhibition, % at 10 µM; actives 0.31% (n = 340,000);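 active = inhibition above a set limit, near 3 SD of compounds lacking own fluorescence, cut at about 54% in these data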
#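 System: GST-AP2 R879A glutathione beads | Also added: FITC-arrestin peptide, 50 nM | Times: 12 min plus 1 h, RT | Signal: Bead flow cytometry, FITC channel | Buffer or medium: PBS with 0.05% Tween 20 and 0.1% BSA | Read-out basis: Percent drop in bead-associated FITC signal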
# sPLA2-III inh = Inhibits HGIII-sPLA2 liposome hydrolysis, primary screen; QFRET BODIPY PC-A2 liposome hydrolysis, fluorescence; AID 743126; inhibition, % at 12.2 µM; Q9NZ20; actives 0.56% (n = 370,000);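 active = inhibition above mean plus 3 SD of compounds lying within the high and low control bounds, cut at about 19% in these data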
# PfM18AAP inh = blocks P. falciparum M18 aspartyl aminopeptidase | recombinant PfM18AAP, H-Glu-NHMec fluorogenic cleavage | inhibition, % at 7.35 µM | actives 1.2% (n = 290,000) | AID 1822;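 active = inhibition above the campaign mean inhibition over all tested compounds plus 3 SD, cut at about 28% in these data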
# Lipid droplet = hepatic lipid droplet formation modulation. inhibition, % at 6.5 µM. AML12 mouse hepatocytes, oleate lipid droplets, BODIPY imaging. actives 0.4% (n = 240,000);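 active = lipid droplet intensity inhibited by at least 50%, with more than 500 cells counted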
#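 System: AML12 hepatocytes (mouse). Probe or stimulus: oleic acid at 100 µM to induce lipid droplet formation. Times: overnight treatment with compound plus oleate. Detection: Image-based BODIPY and DAPI two-channel analysis. Evaluation: percent inhibition of filter-corrected integrated lipid droplet intensity per well.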
# m5-HT2A agonist = mouse HTR2A agonism via beta-arrestin recruitment; activation, % at 7.6 µM; CHO-K1 mHTR2A beta-arrestin complementation, luminescence; percent of 30 µM serotonin response; AID 624169; actives 0.66% (n = 360,000);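 active = activation above a run cutoff, the mean activation of all tested compounds plus 3 SD, cut at about 14% in these data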
# NRP1-CendR mod = alters CendR peptide binding to human NRP-1; O14786; FAM-RPARPAR peptide binding to NRP-1, fluorescence polarization; inhibition, % at 25 µM; actives 0.85% (n = 360,000); AID 602438;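 active = inhibition or corrected inhibition above about 18%, plus a signal ratio from 0.5 to 1.5, limit read from the data, passing the limit was not always enough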
# OPRM1 ag = activates human mu opioid receptor in HTR2A counterscreen. U2OS OPRM1 beta-arrestin PathHunter, luminescence; DMSO 0%, DAMGO 9.3 µM 100%. activation, % at 9.3 µM. shares compounds with m5-HT2A agonist. actives 5.3% (n = 2,300). AID 624380;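 active = mean activation above the mean of DMSO-only wells plus 3 SD, cut at about 0.5% in these data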
# Target sequence (P35372 whole entry, looked up): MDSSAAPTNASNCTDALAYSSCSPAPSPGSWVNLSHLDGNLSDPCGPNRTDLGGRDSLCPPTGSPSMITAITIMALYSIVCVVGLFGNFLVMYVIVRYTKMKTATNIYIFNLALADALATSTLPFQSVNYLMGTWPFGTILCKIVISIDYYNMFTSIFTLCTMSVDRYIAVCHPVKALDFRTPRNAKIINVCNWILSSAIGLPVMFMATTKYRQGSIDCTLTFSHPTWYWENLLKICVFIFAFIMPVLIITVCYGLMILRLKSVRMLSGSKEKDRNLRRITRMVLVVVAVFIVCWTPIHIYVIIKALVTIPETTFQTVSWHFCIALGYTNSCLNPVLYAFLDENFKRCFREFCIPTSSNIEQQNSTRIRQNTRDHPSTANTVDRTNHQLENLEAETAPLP
# HTR2A ag conf = confirmation of mouse HTR2A serotonin receptor agonists; activation, % at 7.6 µM; CHO-K1 PathHunter beta-arrestin recruitment, luminescence; DMSO 0%, 30 µM serotonin 100%; actives 19% (n = 2,300); AID 624381; shares compounds with m5-HT2A agonist;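 active = mean activation across triplicates above the hit threshold derived in the original primary screen, cut at about 15% in these data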
# A number is an active result; i = inactive; nt = no result shown.
SMILES,Arrestin-AP2 inh,sPLA2-III inh,PfM18AAP inh,Lipid droplet,m5-HT2A agonist,NRP1-CendR mod,OPRM1 ag,HTR2A ag conf
CCC(C)(C)n1nnnc1C(c1ccc(O)c(OC)c1)N1CCN(c2nc3ccccc3s2)CC1 (configuration not stated),i,i,i,nt,24,i,i,i
O=C(O)c1ccc[n+](Cc2ccc([N+](=O)[O-])cc2)c1,i,i,nt,nt,i,i,nt,nt
CCOC(=O)N1CCC(N2CCCC(C(=O)c3ccccc3OC)C2)CC1 (configuration not stated),i,i,i,i,27,i,i,54
CCN(CC)C(=O)[C@H]1CC(CC(=O)NC(C)(C)C)C(=O)N2CCc3c([nH]c4ccccc34)[C@]12C (some centres not stated),i,i,nt,nt,i,i,nt,nt
CN(C)S(=O)(=O)c1ccc(NC(=O)Cn2nc(-c3ccc4c(c3)OCCO4)ccc2=O)cc1,i,i,nt,nt,14.7,i,i,i
O=c1c2ccccc2nc(/C=C/c2c[nH]c3ccccc23)n1CCO,i,i,i,i,14.5,i,i,i
COc1ccc(CCNC(=O)c2ccco2)cc1OC,i,i,i,i,i,i,nt,nt
C=C(C)c1cccc(C(C)(C)NC(=O)N2CCC(C)CC2)c1,i,i,i,i,18.9,i,i,i
CCOC(=O)c1c(C)[nH]c(N=Nc2ccc(C)cc2C)c1C,i,i,i,nt,i,i,nt,nt
Cc1cc2c(c(=O)o1)[C@@]1(C(=O)N(C)c3ccccc31)C1=C(CC(C)(C)CC1=O)O2,nt,i,nt,nt,nt,nt,nt,nt
COc1cccc(-c2cnc3c(NC(C)=O)cc(-c4ccsc4)cn23)c1,nt,i,nt,nt,i,i,nt,nt
O=C(NCc1ccccc1)C(C1CC1)n1c(=O)c(-c2cc3ccccc3[nH]2)nc2ccccc21 (configuration not stated),nt,i,nt,nt,15.1,i,i,i
Cc1ccc(Nc2nc(N)nc(CN3CCN(c4ccccc4)CC3)n2)cc1Cl,i,i,i,i,15,i,i,70
COC(=O)N1CCCCC1c1cc(C(=O)Nc2cccc3c2CCCC3)no1 (configuration not stated),nt,i,nt,nt,17,i,i,i
CCOc1ccccc1NC(=O)c1cccc(NC2=NC3CS(=O)(=O)CC3S2)c1 (configuration not stated),i,i,i,i,15,i,i,i
C=C(C)c1cccc(C(C)(C)NC(=O)Nc2ccc(OC)cc2)c1,i,i,i,i,16.9,i,i,i
COc1cc(C#Cc2ccc3cc(CCO)oc(=O)c3c2)cc(OC)c1,i,i,nt,nt,17,i,i,i
COc1ccc(S(=O)(=O)NC(C)C(=O)NCc2cccnc2)cc1C (configuration not stated),i,i,nt,nt,15,i,i,i
Cc1ccc(/C=N/NC(=O)CN2C(=O)CSc3ccccc32)o1,i,i,i,i,20.4,i,i,i
COc1ccc(/C=C/C(=O)NC(=S)NNC(=O)c2cc(OC)c(OC)c(OC)c2)cc1OC,i,i,i,i,i,i,nt,nt
Cc1ccccc1-c1cc2nc(Oc3ccc4c(c3)OCO4)n(C)c(=O)c2s1,nt,i,nt,nt,i,i,nt,nt
CCCCn1c(-c2csc(C(C)C)c2)n[nH]c1=S,i,i,i,i,i,i,nt,nt
Cc1nn2c(c1-c1ccccc1)NC1=C(C(=O)CCC1)C2c1ccccc1 (configuration not stated),i,i,i,nt,16,i,i,i
Cc1cc(C(=O)CN2C(=O)C(=O)N(Cc3ccccc3)C2=O)c(C)n1-c1ccccc1F,i,i,i,i,i,i,nt,nt
COC(=O)CCCC1=CC2=C(c3ccccc3)C(=O)C(C)(OC(=O)C3CCCC3)C(=O)C2=CN1CCc1ccccn1 (configuration not stated),i,i,nt,i,15,i,i,i
Cc1ccc(NC(=O)CN(C)C(=O)CSc2ccc3c(c2)OCCO3)cc1,i,i,nt,nt,i,i,nt,nt
COc1ccc(-c2csc(Cc3nnc4n3CCCCC4)n2)cc1OC,i,i,i,nt,15,i,i,i
Cc1cc(C(=O)Nc2ccncc2)ccc1[N+](=O)[O-],i,i,i,nt,i,i,nt,nt
CCCC(=O)Nc1c2c(nn1-c1cccc(C)c1C)CS(=O)(=O)C2,i,i,i,i,i,i,nt,nt
